Measured values reported in PMC3946399 (Molecular pharmaceutics, 2013).
Where two headings read alike, the source gives them in different places.

Experiments:
HL60/MX2 cells [1] = test: cells; format: cell-based
SERCA [2] = test: Evaluation of synergy in SERCA ATPase assay; format: biochemical, rabbit
SERCA [3] = conditions: cited from earlier work
HL60/MX2 cells [4] = format: cell-based; conditions: ratio of IC50 in HL60 and HL60/MX2
SERCA1a = SERCA1a (Oryctolagus cuniculus, UniProt P04191); format: biochemical, rabbit; conditions: for pKATP(reg) / pKATP(cat): pCa 5.4; for pKATP(reg): control 3.30 ± 0.08; for pKATP(cat): control 4.99 ± 0.07
Method in brief: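 Ca2+-dependent ATPase activity was measured in light SR vesicles from fast-twitch skeletal muscle of New Zealand white rabbits, using an NADH-linked coupled assay. Buffer was 5 mM MgCl2, 100 mM KCl, 1 mM EGTA (free Ca2+ set by EGTA buffering), 0.4 mM NADH, 10 IU/mL LDH, 10 IU/mL PK, 7 ug/mL A23187, 50 mM MOPS pH 7.0. Compounds were added in 1% DMSO final. Runs were at 37 °C in duplicate or triplicate, and rates were taken from A340 decay.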

[5] = in combination with (−)-CXL017 at fixed molar ratio, CI<0.9 synergy

Sequence of SERCA1a (P04191 1-994 isoform P04191-2): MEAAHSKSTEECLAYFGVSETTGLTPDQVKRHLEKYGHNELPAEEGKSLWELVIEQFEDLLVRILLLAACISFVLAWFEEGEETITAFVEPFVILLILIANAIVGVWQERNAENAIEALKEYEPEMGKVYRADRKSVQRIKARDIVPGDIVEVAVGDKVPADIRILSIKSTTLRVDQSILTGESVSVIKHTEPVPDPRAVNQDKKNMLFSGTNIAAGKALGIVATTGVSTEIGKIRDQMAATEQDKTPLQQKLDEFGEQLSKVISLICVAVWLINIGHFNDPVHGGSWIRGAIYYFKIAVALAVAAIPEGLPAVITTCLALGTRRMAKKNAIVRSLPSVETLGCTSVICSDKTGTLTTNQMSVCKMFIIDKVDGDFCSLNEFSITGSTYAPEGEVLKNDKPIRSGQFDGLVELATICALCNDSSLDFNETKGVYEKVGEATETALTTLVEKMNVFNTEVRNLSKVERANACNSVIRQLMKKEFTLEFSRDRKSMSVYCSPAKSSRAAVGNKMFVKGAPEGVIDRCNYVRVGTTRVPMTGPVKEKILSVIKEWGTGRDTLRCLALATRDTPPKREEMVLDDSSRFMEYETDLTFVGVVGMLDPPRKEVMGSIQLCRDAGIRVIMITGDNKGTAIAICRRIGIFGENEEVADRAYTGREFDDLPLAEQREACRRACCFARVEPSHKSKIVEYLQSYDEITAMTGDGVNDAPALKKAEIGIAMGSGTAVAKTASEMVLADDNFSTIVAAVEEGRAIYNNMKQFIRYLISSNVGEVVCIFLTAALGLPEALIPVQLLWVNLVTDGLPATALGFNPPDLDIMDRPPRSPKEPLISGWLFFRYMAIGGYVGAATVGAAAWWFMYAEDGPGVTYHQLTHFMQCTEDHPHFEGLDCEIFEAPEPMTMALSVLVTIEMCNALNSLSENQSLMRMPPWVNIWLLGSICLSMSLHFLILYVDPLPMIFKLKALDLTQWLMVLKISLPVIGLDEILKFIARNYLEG

## CCOC(=O)CC1C(C(=O)OCC)=C(N)Oc2ccc(-c3cc(OC)cc(OC)c3)cc21 (single isomer, unassigned; (-)) [(−)-CXL017]
HL60/MX2 cells [1]; 6.25 µM
  cell viability: 47%
SERCA [2]; (−)-CXL017 with each of the known SERCA inhibitors (TG, CPA, BHQ)
  combination index (CI): < 0.9

## CC(C)(C)c1cc(O)c(C(C)(C)C)cc1O [BHQ, 2,5-di-tert-butylhydroquinone]
SERCA [3]
  dissociation constant: submicromolar
SERCA [2]; [5]
  combination index (CI): 0.15–0.25
HL60/MX2 cells [4]
  selectivity for resistant cell line (HL60/MX2 over HL60): 7.7 fold

## CC(=O)C1=C(O)[C@@H]2[C@H]3c4c[nH]c5cccc(c45)C[C@H]3C(C)(C)N2C1=O [CPA, cyclopiazonic acid]
SERCA [3]
  dissociation constant: submicromolar
SERCA [2]; [5]
  combination index (CI): 0.35–0.45
HL60/MX2 cells [4]
  selectivity for resistant cell line (HL60/MX2 over HL60): 17 fold

## CCOC(=O)CC1C(C(=O)OCC)=C(N)Oc2ccc(-c3cc(OC)cc(OC)c3)cc21 (stereo not shown) [CXL017, Ethyl 2-amino-6-(3,5-dimethoxyphenyl)-4-(2-ethoxy-2-oxoethyl)-4H-chromene-3-carboxylate]
SERCA1a
  IC50: 25 ± 1 µM
SERCA1a; 10 μM CXL017, varied ATP
  pKATP(reg): 2.96 ± 0.07
  pKATP(cat): 3.92 ± 0.02
SERCA1a; 30 μM CXL017, varied ATP
  pKATP(reg): 2.6 ± 0.1
  pKATP(cat): 3.99 ± 0.02
SERCA1a; 10 or 30 μM CXL017
  effect on apparent Ca2+ affinity (pKCa): no significant effect
SERCA1a; 10 or 30 μM CXL017, varied ATP, two-site model
  change in Vmax at catalytic and regulatory ATP sites: no significant change

## C/C=C(/C)C(=O)O[C@H]1C(C)=C2[C@H]([C@@H]1OC(=O)CCCCCCC)[C@@](C)(OC(C)=O)C[C@H](OC(=O)CCC)[C@@]1(O)[C@H]2OC(=O)[C@@]1(C)O [TG, thapsigargin]
HL60/MX2 cells [1]; Homo sapiens, HL60/MX2, read-out: cell viability
  viability at 0.009375 µM: 43%
SERCA [3]
  dissociation constant: submicromolar
SERCA [2]; [5]
  combination index (CI): 0.4–0.65
HL60/MX2 cells [4]
  selectivity for resistant cell line (HL60/MX2 over HL60): 400 fold
